EPA's CvTdb concentration-time database

Columns and labels:
Rat [1] = experiment: concentration in liver after dosing; details: 24 h; dosed: Perfluorohexane-1-sulphonic acid – potassium salt; 16 mg/kg; oral; Female; F344
Rat [2] = experiment: concentration in liver after dosing; details: 192 h; dosed: Perfluorohexane-1-sulphonic acid – potassium salt; 16 mg/kg; oral; Female; F344
Rat [3] = experiment: concentration in liver after dosing; details: 192 h; dosed: Perfluorohexane-1-sulphonic acid – potassium salt; 16 mg/kg; oral; Female; Harlan Sprague Dawley
Rat [4] = experiment: concentration in brain after dosing; details: 3 h; dosed: Perfluorohexane-1-sulphonic acid – potassium salt; 16 mg/kg; oral; Female; F344
Rat [5] = experiment: concentration in kidney after dosing; details: 1200 h; dosed: Perfluorohexane-1-sulphonic acid – potassium salt; 16 mg/kg; oral; Male; Harlan Sprague Dawley
Rat [6] = experiment: concentration in liver after dosing; details: 12 h; dosed: Perfluorohexane-1-sulphonic acid – potassium salt; 16 mg/kg; oral; Female; F344
Rat [7] = experiment: concentration in brain after dosing; details: 48 h; dosed: Perfluorohexane-1-sulphonic acid – potassium salt; 16 mg/kg; oral; Female; Harlan Sprague Dawley
Rat [8] = experiment: concentration in kidney after dosing; details: 12 h; dosed: Perfluorohexane-1-sulphonic acid – potassium salt; 16 mg/kg; oral; Female; Harlan Sprague Dawley
Rat [9] = experiment: concentration in plasma after dosing; details: dosed: Pyridine, 5 mg/kg, oral, Male, F344
Rat [10] = experiment: concentration in plasma after dosing; details: dosed: Pyridine, 25 mg/kg, oral, Female, Harlan Sprague-Dawley
human [11] = experiment: concentration in blood after dosing; details: dosed: trichloroethylene, 100 ppm, inhalation, duration: 6 hr, male
How it was run: (§1)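 Sampling and analytical methods are those of each source and frequently went unreported. The concentration-versus-time and amount-versus-time points were compiled from published in vivo toxicokinetic studies and two structured collections. Most were digitised from plot screenshots with WebPlotDigitizer, with others copied from tables, in the reported units.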

human [12] = experiment: concentration in blood after dosing; negative times count back from the end of exposure; details: dosed: trichloroethylene, 100 ppm, inhalation, duration: 6 hr, female
How it was run: as §1

Rat [13] = experiment: concentration in plasma after dosing; details: dosed: Methyleugenol, 37 mg/kg, iv, Female, F344
Rat [14] = experiment: concentration in plasma after dosing; details: dosed: Methyleugenol, 37 mg/kg, iv, Male, F344
Rat [15] = experiment: concentration in plasma after dosing; details: dosed: Methyleugenol, 37 mg/kg, oral, Female, F344/N
Rat [16] = experiment: concentration in plasma after dosing; details: dosed: 2-Hydroxy-4-methoxybenzophenone, 500 mg/kg, oral, Male, F344
Mouse [17] = experiment: concentration in plasma after dosing; details: 2 h; dosed: 2-Hydroxy-4-methoxybenzophenone; 500 mg/kg; oral; Male; B6C3F1
Mouse [18] = experiment: concentration in plasma after dosing; details: 3 h; dosed: 2-Hydroxy-4-methoxybenzophenone; 50 mg/kg; iv; Female; B6C3F1
Rat [19] = experiment: concentration in plasma after dosing; details: dosed: 2-Hydroxy-4-methoxybenzophenone, 500 mg/kg, oral, Female, F344
Rat [20] = experiment: concentration in plasma after dosing; details: 6 h; dosed: 2-Hydroxy-4-methoxybenzophenone; 500 mg/kg; oral; Male; F344
Mouse [21] = experiment: concentration in plasma after dosing; details: 0.25 h; dosed: 2-Hydroxy-4-methoxybenzophenone; 250 mg/kg; oral; Male; B6C3F1
Mouse [22] = experiment: concentration in plasma after dosing; details: 3 h; dosed: 2-Hydroxy-4-methoxybenzophenone; 250 mg/kg; oral; Female; B6C3F1
Rat [23] = experiment: concentration in plasma after dosing; details: dosed: 2-Hydroxy-4-methoxybenzophenone, 250 mg/kg, oral, Male, F344
Rat [24] = experiment: concentration in plasma after dosing; details: 12 h; dosed: alpha-Thujone; 50 mg/kg; oral; Female; Harlan Sprague Dawley
Rat [25] = experiment: concentration in brain after dosing; details: 10 min; dosed: alpha-Thujone; 50 mg/kg; oral; Female; Harlan Sprague Dawley
Rat [26] = experiment: concentration in brain after dosing; details: 0.5 h; dosed: alpha-Thujone; 50 mg/kg; oral; Female; Harlan Sprague Dawley
Rat [27] = experiment: concentration in plasma after dosing; details: 10 min; dosed: alpha-Thujone; 25 mg/kg; oral; Male; Harlan Sprague Dawley
Rat [28] = experiment: concentration in brain after dosing; details: 2.5 h; dosed: 76231-76-0; 3.0 mg/kg; iv; Female; F344
Rat [29] = experiment: concentration in plasma after dosing; details: 10 min; dosed: alpha-Thujone; 25 mg/kg; oral; Male; Harlan Sprague Dawley; remark: listed apart in the source
Rat [30] = experiment: concentration in brain after dosing; details: 3 h; dosed: alpha-Thujone; 25 mg/kg; oral; Male; Harlan Sprague Dawley
Rat [31] = experiment: concentration in brain after dosing; details: 1.5 h; dosed: alpha-Thujone; 50 mg/kg; oral; Female; Harlan Sprague Dawley
Rat [32] = experiment: concentration in plasma after dosing; details: 18 h; dosed: Primidone; 80 mg/kg; oral; Female; F344

O=S(=O)([O-])C(F)(F)C(F)(F)C(F)(F)C(F)(F)C(F)(F)C(F)(F)F.[K+] [Perfluorohexane-1-sulphonic acid – potassium salt]
Details	concentration in brain [ng/g]	concentration in kidney [ng/g]	concentration in liver [ng/g]
Rat [1]	–	–	78000
Rat [2]	–	–	38200
Rat [3]	–	–	1580
Rat [4]	1090	–	–
Rat [5]	–	2640	–
Rat [6]	–	–	75600
Rat [7]	496	–	–
Rat [8]	–	31200	–

c1ccncc1 [Pyridine]
concentration in plasma [ng/mL]
Details	0.5 h	1 h	6 h	8 h
Rat [9]	3170	–	1620	–
Rat [10]	–	21400	–	15200

OCC(Cl)(Cl)Cl [trichloroethanol]
concentration in blood [ng/mL]
Details	0 h	18 h	24 h	42 h	48 h	66 h	72 h	90 h	96 h
human [11]	4780	1170	3430	2780	6470	5220	10800	7860	–
human [12]	7540	3770	7410	2960	6640	2540	6900	3410	6090

Details	concentration in blood [ng/mL]
human [12], -6 h, during exposure	222

C=CCc1ccc(OC)c(OC)c1 [Methyleugenol]
Details	concentration in plasma [ng/mL]
Rat [13], 2 min	43100
Rat [13], 6 h	68
Rat [14], 0.25 h	9380
Rat [14], 1.5 h	670
Rat [15], 5 h	16.9
Rat [15], 5 min	211

O=C(c1ccccc1)c1ccc(O)cc1O [2,4-Dihydroxybenzophenone]
concentration in plasma [ng/mL]
Details	0.25 h	0.5 h	4 h	12 h
Rat [16]	–	162	–	148
Rat [19]	–	669	–	198
Rat [23]	33	–	90.4	–

Details	concentration in plasma [ng/mL]
Mouse [17]	318
Mouse [18]	32.7
Mouse [21]	1490
Mouse [22]	133
Rat [20]	285

CC(C)[C@]12CC(=O)[C@H](C)[C@H]1C2 [alpha-Thujone]
Details	concentration in brain [ng/g]	concentration in plasma [ng/mL]
Rat [24]	–	18.3
Rat [25]	2340	–
Rat [26]	865	–
Rat [27]	–	464
Rat [28]	19.8	–
Rat [29]	–	248
Rat [30]	176	–
Rat [31]	1360	–

CCC1(c2ccccc2)C(=O)NCNC1=O [Primidone]
Details	concentration in plasma [ng/mL]
Rat [32]	1600
